According to ChEMBL document CHEMBL3421570, “Combinatorial Libraries As a Tool for the Discovery of Novel, Broad-Spectrum Antibacterial Agents Targeting the ESKAPE Pathogens” (J Med Chem, 2015):
≈ marks a conversion by molar mass, not a printed value. Calls of active or inactive are those of the source. No cut-off for these calls is given here.

Legend:
Staphylococcus aureus [1] = experiment: Effect on bacterial density of methicillin-resistant Staphylococcus aureus at 200 uM measured over 2 hrs period by time kill assay; assay type: functional, organism-based
Staphylococcus aureus [2] = experiment: Bactericidal activity against methicillin-resistant Staphylococcus aureus assessed as cell survival recovery at 200 uM measured after drug wash out after 120 mins by time kill assay; assay type: functional; settings: 2 h
Outline: (§1)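 MRSA from stationary phase was regrown 3 h in TSB and seeded at OD600 0.5. […] After 120 min, cells were centrifuged and washed, serially diluted and plated for CFU. Percent recovery is relative to no-drug controls.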

[3] = Selectivity index, ratio of IC50 for human A549 cells to MIC for Enterococcus faecium
[4] = Cytotoxicity against human A549 cells assessed as cell viability recovery at 225 uM after 48 hrs by MTT assay; assay type: cell-based; settings: read-out: Activity
Outline: (§2)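 A549 cells grown in F-12K with L-glutamine, 10% FBS, 1% penicillin-streptomycin, seeded at 1.0 × 10^5 ml−1, allowed to adhere 24 h (37°C, 5% CO2), then exposed to compound in 45% w/v (2-hydroxypropyl)-β-cyclodextrin vehicle for 48 h. MTT 4 h, formazan solubilized in DMSO, absorbance 540 nm. Percent recovery versus vehicle-only; IC50 derived; at least three independent experiments.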

Staphylococcus aureus [5] = experiment: Effect on bacterial density of methicillin-resistant Staphylococcus aureus at MIC measured over 2 hrs period by time kill assay; assay type: functional, organism-based
Klebsiella pneumoniae [6] = experiment: Antimicrobial activity against Klebsiella pneumoniae assessed as inhibition of microbial growth after 24 hrs; assay type: functional
Outline: (§3)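 Broth microdilution against multidrug-resistant clinical ESKAPE isolates. Overnight cultures (TSB for Gram-positives, LB for Gram-negatives) diluted 1:1000 in fresh medium, compound in DMF (≤2.0% DMF) added at decreasing concentrations, 37°C.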

Enterococcus faecium [7] = experiment: Bactericidal activity against Enterococcus faecium after 24 hrs; assay type: functional
[8] = Selectivity index, ratio of IC50 for human A549 cells to MIC for Acinetobacter baumannii
[9] = Selectivity index, ratio of IC50 for human A549 cells to MIC for Enterobacter cloacae
Staphylococcus aureus [10] = experiment: Ratio of MIC for Staphylococcus aureus measured after 8 cycle passage to MIC for wild type Staphylococcus aureus; assay type: functional
Acinetobacter baumannii [11] = experiment: Antimicrobial activity against Acinetobacter baumannii assessed as inhibition of microbial growth after 24 hrs; assay type: functional; outline: as §3
Staphylococcus aureus [12] = experiment: Antimicrobial activity against Staphylococcus aureus USA300 strain FPR3757 infected in mouse model of lethal peritonitis assessed as mouse survival at 2 uM, im dosed 1 hr post infection and measured after 5 days post infection; assay type: functional, organism-based
Outline: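 Mice, six per group, infected i.p. with 1 × 10^8 CFU ml−1 S. aureus USA300 FPR3757 in PBS with 5% mucin. Compound given i.m. at 2 μM 1 h later; vehicle 45% w/v (2-hydroxypropyl)-β-cyclodextrin in water i.v.; vancomycin i.v. as control. Monitored twice daily for 5 days, pre-moribund animals euthanized. Survival compared by log-rank test.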

Pseudomonas aeruginosa [13] = experiment: Antimicrobial activity against Pseudomonas aeruginosa isolate 1420 assessed as inhibition of microbial growth at 2 uM after 24 hrs; assay type: functional, organism-based
Enterococcus faecium [14] = experiment: Antimicrobial activity against Enterococcus faecium assessed as inhibition of microbial growth after 24 hrs; assay type: functional; outline: as §3
Pseudomonas aeruginosa [15] = experiment: Antimicrobial activity against Pseudomonas aeruginosa isolate 1420 assessed as inhibition of microbial growth at 2 uM in presence of 100 uM efflux pump inhibitor reserpine after 24 hrs; assay type: functional, organism-based
Staphylococcus aureus [16] = experiment: Antimicrobial activity against Staphylococcus aureus assessed as inhibition of microbial growth after 24 hrs; assay type: functional; outline: as §3
Enterobacter cloacae [17] = experiment: Induction of spontaneous mutation in Enterobacter cloacae at 2 to 10 MIC; assay type: functional, organism-based
Enterobacter cloacae [18] = experiment: Antibiofilm activity against Enterobacter cloacae incubated for 24 hrs followed by biofilm resuspension in PBS and measured after 24 hrs; assay type: functional
Outline: (§4)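 Biofilms grown 24 h in 96-well plates from overnight cultures standardized to OD600 0.5 in fresh medium (human serum only for S. aureus; TSB for Gram-positives, LB for Gram-negatives). Medium then replaced with fresh medium containing a concentration range above and below MIC, 37°C overnight. After 24 h biofilm resuspended in PBS, serially diluted, plated in duplicate, CFU counted after 24 h at 37°C. Activity relative to untreated; three technical replicates; MBEC50 reported.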

Enterococcus faecium [19] = experiment: Induction of spontaneous mutation in Enterococcus faecium at 2 to 10 MIC; assay type: functional, organism-based
Enterobacter cloacae [20] = experiment: Antimicrobial activity against Enterobacter cloacae assessed as inhibition of microbial growth after 24 hrs; assay type: functional; outline: as §3
[21] = Selectivity index, ratio of IC50 for human A549 cells to MIC for Pseudomonas aeruginosa
Staphylococcus aureus [22] = experiment: Induction of spontaneous mutation in Staphylococcus aureus at 2 to 10 MIC; assay type: functional, organism-based
A549 = experiment: Cytotoxicity against human A549 cells after 48 hrs by MTT assay; assay type: cell-based; settings: A549, 48 h; outline: as §2
Enterobacter cloacae [23] = experiment: Antimicrobial activity against Enterobacter cloacae assessed as inhibition of microbial growth at 45 uM after 24 hrs; assay type: functional, organism-based
Outline: (§5)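 Broth microdilution single-concentration read: overnight cultures diluted 1:1000, compound in DMF (≤2.0%) added, 37°C for 24 h, growth inhibition scored visually by lack of turbidity; triplicate. Gram-positives grown in TSB, Gram-negatives in LB.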

Enterococcus faecium [24] = experiment: Antibiofilm activity against Enterococcus faecium incubated for 24 hrs followed by biofilm resuspension in PBS and measured after 24 hrs; assay type: functional; outline: as §4
Staphylococcus aureus [25] = experiment: Bactericidal activity against methicillin-resistant Staphylococcus aureus assessed as cell survival recovery at MIC measured after drug wash out after 120 mins by time kill assay; assay type: functional; outline: as §1
Pseudomonas aeruginosa [26] = experiment: Antimicrobial activity against Pseudomonas aeruginosa assessed as inhibition of microbial growth after 24 hrs; assay type: functional; outline: as §3
[27] = Cytotoxicity against human A549 cells assessed as cell viability recovery up to 125 uM after 48 hrs by MTT assay; assay type: cell-based; settings: read-out: Activity; outline: as §2
Klebsiella pneumoniae [28] = experiment: Antimicrobial activity against Klebsiella pneumoniae assessed as inhibition of microbial growth at 45 uM after 24 hrs; assay type: functional, organism-based; outline: as §5
[29] = Selectivity index, ratio of IC50 for human A549 cells to MIC for Klebsiella pneumoniae
[30] = Induction of hemolysis in human RBC at 10 uM incubated for 15 mins; assay type: cell-based, Erythrocyte; settings: red blood cells, read-out: Activity
Outline: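 Human RBCs from whole blood, resuspended 20% v/v in HA buffer (NaCl, CaCl2), compound 10 μM, 15 min at 37°C. Centrifuged 5,500 g for 1 min, supernatant OD543 read. Percent hemolysis against DMF vehicle (0%) and 1.0% Triton X-100 (100%); triplicate.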

Acinetobacter baumannii [31] = experiment: Antimicrobial activity against Acinetobacter baumannii assessed as inhibition of microbial growth at 45 uM after 24 hrs; assay type: functional, organism-based; outline: as §5
Klebsiella pneumoniae [32] = experiment: Antibiofilm activity against Klebsiella pneumoniae incubated for 24 hrs followed by biofilm resuspension in PBS and measured after 24 hrs; assay type: functional; outline: as §4
[33] = Selectivity index, ratio of IC50 for human A549 cells to MIC for Staphylococcus aureus
Enterobacter cloacae [34] = experiment: Bactericidal activity against Enterobacter cloacae after 24 hrs; assay type: functional
Acinetobacter baumannii [35] = experiment: Antibiofilm activity against Acinetobacter baumannii incubated for 24 hrs followed by biofilm resuspension in PBS and measured after 24 hrs; assay type: functional; outline: as §4
Pseudomonas aeruginosa [36] = experiment: Induction of spontaneous mutation in Pseudomonas aeruginosa at 2 to 10 MIC; assay type: functional, organism-based; settings: 2 to 10 x MIC
Pseudomonas aeruginosa [37] = experiment: Antimicrobial activity against Pseudomonas aeruginosa assessed as inhibition of microbial growth at 45 uM after 24 hrs; assay type: functional, organism-based; outline: as §5
Klebsiella pneumoniae [38] = experiment: Induction of spontaneous mutation in Klebsiella pneumoniae at 2 to 10 MIC; assay type: functional, organism-based
Pseudomonas aeruginosa [39] = experiment: Antibiofilm activity against Pseudomonas aeruginosa incubated for 24 hrs followed by biofilm resuspension in PBS and measured after 24 hrs; assay type: functional; outline: as §4
Klebsiella pneumoniae [40] = experiment: Bactericidal activity against Klebsiella pneumoniae after 24 hrs; assay type: functional
Pseudomonas aeruginosa [41] = experiment: Bactericidal activity against Pseudomonas aeruginosa after 24 hrs; assay type: functional
Staphylococcus aureus [42] = experiment: Bactericidal activity against methicillin-resistant Staphylococcus aureus at MIC measured after drug wash out after 120 mins by time kill assay; assay type: functional; outline: as §1
Enterococcus faecium [43] = experiment: Antimicrobial activity against Enterococcus faecium assessed as inhibition of microbial growth at 45 uM after 24 hrs; assay type: functional, organism-based; outline: as §5
Staphylococcus aureus [44] = experiment: Bactericidal activity against Staphylococcus aureus after 24 hrs; assay type: functional
Staphylococcus aureus [45] = experiment: Antibiofilm activity against Staphylococcus aureus incubated for 24 hrs followed by biofilm resuspension in PBS and measured after 24 hrs; assay type: functional; outline: as §4
Acinetobacter baumannii [46] = experiment: Bactericidal activity against Acinetobacter baumannii after 24 hrs; assay type: functional
Acinetobacter baumannii [47] = experiment: Induction of spontaneous mutation in Acinetobacter baumannii at 2 to 10 MIC; assay type: functional, organism-based
Staphylococcus aureus [48] = experiment: Antimicrobial activity against Staphylococcus aureus assessed as inhibition of microbial growth at 45 uM after 24 hrs; assay type: functional, organism-based; outline: as §5

With `C[C@H]1c2cccc(O)c2C(=O)C2=C(O)[C@]3(O)C(=O)C(C(N)=O)=C(O)[C@@H](N(C)C)[C@@H]3[C@@H](O)[C@@H]21` [DOXYCYCLINE] as the compound, how does the Activity (Staphylococcus aureus [1]) read?
The Activity was “inactive”.

What about the survival at 200 µM (Staphylococcus aureus [2]) of the same compound?
The survival at 200 µM was 92%.

What does the source list for `CCCCCCCN1C(=N)N(CCCC[C@H]2CNC(=N)N2CCc2cccc(C(F)(F)F)c2)C[C@@H]1CCCC`?
Selectivity Index [3]: 100; viability at 48 h, 225 µM [4]: 40%; Activity (Staphylococcus aureus [5]): inactive; MIC (Klebsiella pneumoniae [6]): 1.6 µM; MBC90 (Enterococcus faecium [7]): 1.9 µM (≈ 1.05 µg/mL); Selectivity Index [8]: 100; Selectivity Index [9]: 100; Ratio (Staphylococcus aureus [10]): 2; MIC (Acinetobacter baumannii [11]): 1.6 µM; Activity (Staphylococcus aureus [12]): Active; growth inhibition (GI) (Pseudomonas aeruginosa [13]): inactive; MIC (Enterococcus faecium [14]): 1.6 µM; growth inhibition (GI) (Pseudomonas aeruginosa [15]): Active; MIC (Staphylococcus aureus [16]): 1.6 µM; Activity (Enterobacter cloacae [17]): inactive; MBEC50 (Enterobacter cloacae [18]): 13 µM; Activity (Enterococcus faecium [19]): inactive; MIC (Enterobacter cloacae [20]): 1.6 µM; Selectivity Index [21]: 100; Activity (Staphylococcus aureus [22]): inactive; IC50 (A549): 164 µM; growth inhibition (GI) (Enterobacter cloacae [23]): Active; MBEC50 (Enterococcus faecium [24]): 39 µM; Survival (Staphylococcus aureus [25]): 0.2%; MIC (Pseudomonas aeruginosa [26]): 1.6 µM; viability at 48 h [27]: > 63%; growth inhibition (GI) (Klebsiella pneumoniae [28]): Active; Selectivity Index [29]: 100; hemolysis at 0.25 h, 10 µM [30]: 0.34%; growth inhibition (GI) (Acinetobacter baumannii [31]): Active; MBEC50 (Klebsiella pneumoniae [32]): 7 µM; Selectivity Index [33]: 100; MBC90 (Enterobacter cloacae [34]): 3.1 µM (≈ 1.71 µg/mL); MBEC50 (Acinetobacter baumannii [35]): 15 µM; Activity (Pseudomonas aeruginosa [36]): inactive; growth inhibition (GI) (Pseudomonas aeruginosa [37]): Active; Activity (Klebsiella pneumoniae [38]): inactive; MBEC50 (Pseudomonas aeruginosa [39]): 20 µM; MBC90 (Klebsiella pneumoniae [40]): 2.4 µM (≈ 1.32 µg/mL); MBC90 (Pseudomonas aeruginosa [41]): 4 µM (≈ 2.2 µg/mL); fold change (FC) (Staphylococcus aureus [42]): 2.5; growth inhibition (GI) (Enterococcus faecium [43]): Active; MBC90 (Staphylococcus aureus [44]): 3.1 µM (≈ 1.71 µg/mL); MBEC50 (Staphylococcus aureus [45]): 14 µM; MBC90 (Acinetobacter baumannii [46]): 3.1 µM (≈ 1.71 µg/mL); Activity (Acinetobacter baumannii [47]): inactive; growth inhibition (GI) (Staphylococcus aureus [48]): Active
